Rows were chosen to be rich in hits. Some 1.1% of all compounds tested hit in one or more screens of this group.
T cell HTS = modulators of CD8 T cell-vesicle binding, primary screen, mouse 2C CD8+ T cells, flow cytometry; 2C CD8+ T cell-vesicle binding; hits give low values; response (vesicle binding), % at 7 µM; 330,000 compounds, 0.068% hits;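 active means response, share of CD8 T cells binding vesicles, and their 90th percentile fluorescence all below set limits, cut at about 80% in these data, passing the limit was not always enough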;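 further: values below 100% mean blocked vesicle binding to the CD8+ T cells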
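Also added: QL9-peptide-loaded Drosophila micro-vesicles bearing Ld, ICAM-1 and B7-1; Test system: purified 2C TCR transgenic mouse naive CD8+ T cells; Measured by: cytometric PE anti-B7-1 and Alexa647 anti-CD8 signals after 1% paraformaldehyde fixation; Timing: binding step 1.5 h, 37 °C, antibody labelling 20 min, ice.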
procasp7 counter = procaspase-7 activators, primary screen, counter-screen for procaspase-3 activator project, biochemical, absorbance, HTS, human. Caspase-7 (Homo sapiens), P55210. recombinant procaspase-7, Ac-DEVD-pNA absorbance 405 nm; D23A/D198A/D206A triple mutant, cannot self-cleave; scale: DMSO 0, 5 µM enzyme 100. activation, % at 8.5 µM. 330,000 compounds, 0.093% hits;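 active means percent activation above the screen-wide mean plus 3 SD, cut at about 25% in these data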
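buffer or medium = Zinc-free HEPES/NaCl buffer, pH 7.4 | material = Procaspase-7 triple mutant (PC-7 D3A) | input = 2 µM procaspase-7 mutant as dispensed | signal = Epi-absorbance of released pNA at 405 nm, two timepoints | timing = 1 h preincubation, 2 h reaction | replicates = singlicate compound testing | evaluation = % activation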
aDG glyco up = activators of alpha-DG glycosylation, primary screen, uHTS, Pro5-aDG cells, AlphaScreen | alpha-DG glycosylation AlphaScreen (IIH6); 0% Pro5, 100% B10-LARGE cell signal | activation, % at 10 µM | 360,000 compounds, 0.22% hits;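 active means activation of at least 8% versus controls, or a plate z-score of at least 8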;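 further: Pro5 are CHO cells carrying HIG-tagged alpha-DG that lacks glycosylation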
procasp3 activ = activators of human procaspase-3 D3A mutant, primary screen, biochemical, absorbance, PC-3 D3A mutant, single concentration; Caspase-3 (Homo sapiens), P42574; recombinant procaspase-3 D3A, Ac-DEVD-pNA absorbance 405 nm; activation, % at 8.5 µM; 330,000 compounds, 0.11% hits; AID 463141, 2010;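 active means activation above the mean of all tested compounds plus 3 SD, cut at about 21% in these data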
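Assay system: Autoprocessing-dead procaspase-3 D3A mutant enzyme; also added: Ac-DEVD-pNA; doses: one concentration, 8.5 µM nominal, 0.8% DMSO; times: 1 h compound preincubation, 2 h substrate hydrolysis at 25 °C; technique: 405 nm absorbance of p-nitroaniline, reads at 0 and 120 min; measure: % activation between DMSO and enzyme-spiked controls; repeats: single replicate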
CaV13 FRET inh = Disruptors of the CACNA1D IQ motif to Ca2+-dependent inactivation inhibitor domain association, primary screening, Förster resonance energy transfer in intact living …. 340,000 compounds, 0.098% hits. HEK cells, CFP/YFP FRET ICDI-IQ, plate reader, 10 min; percent FRET-ratio fall versus neutral wells. AID 743397. inhibition, % at 12.3 µM;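 active means mean replicate inhibition of at least 30% and at least 1% of replicates passing that level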
GRK2 aptamer HTS = compounds blocking aptamer binding on GRK2 – biochemical, human GRK2, bead flow cytometry, HTS, primary screen; FAM-aptamer displacement from GRK2; inhibition of aptamer binding, % at 10 µM; 330,000 compounds, 0.59% hits; AID 488847, 2010;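 active means inhibition of aptamer binding above 40%, roughly 3 SD of noise, on plates passing a quality check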;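 further: median bead fluorescence of bound FAM aptamer so fluorescent compounds give negative values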
Target sequence (P25098 whole entry, looked up): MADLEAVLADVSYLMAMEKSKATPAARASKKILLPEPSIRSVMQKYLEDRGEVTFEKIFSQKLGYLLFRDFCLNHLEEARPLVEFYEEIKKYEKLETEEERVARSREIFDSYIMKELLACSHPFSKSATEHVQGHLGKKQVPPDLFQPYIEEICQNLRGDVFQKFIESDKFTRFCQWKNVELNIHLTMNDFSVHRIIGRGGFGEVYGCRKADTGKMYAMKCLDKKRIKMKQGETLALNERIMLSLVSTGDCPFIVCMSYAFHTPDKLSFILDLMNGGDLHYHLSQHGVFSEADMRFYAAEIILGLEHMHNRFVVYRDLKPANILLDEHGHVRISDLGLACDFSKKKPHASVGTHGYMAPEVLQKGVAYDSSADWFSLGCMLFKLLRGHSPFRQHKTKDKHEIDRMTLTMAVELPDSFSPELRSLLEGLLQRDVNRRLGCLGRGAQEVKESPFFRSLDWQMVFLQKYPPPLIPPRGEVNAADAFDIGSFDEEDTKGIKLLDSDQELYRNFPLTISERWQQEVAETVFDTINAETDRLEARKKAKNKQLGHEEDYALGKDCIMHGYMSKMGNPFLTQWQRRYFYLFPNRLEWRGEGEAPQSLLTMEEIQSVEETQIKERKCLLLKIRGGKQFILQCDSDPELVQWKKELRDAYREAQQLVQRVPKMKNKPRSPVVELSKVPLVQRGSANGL
PC3 dual counter = procaspase-3 activators, counter-screen for dual procaspase-3/7 activator project, biochemical, absorbance, PC-3 D3A mutant, human. shares compounds with procasp7 counter. recombinant PC-3 D3A, Ac-DEVD-pNA absorbance 405 nm; aspartates 9, 28, 175 changed to alanine; 100% = enzyme control. activation, % at 8.5 µM. 290 tested, under 10 active. AID 493114, 2011;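 active means mean percent activation across triplicates above a set limit taken from the earlier primary procaspase-3 screen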
Procasp7 act = activation of procaspase-7 enzyme – biochemical, absorbance, human, dual procaspase-3/-7 activator project, confirmation. shares compounds with procasp7 counter. recombinant procaspase-7, Ac-DEVD-pNA absorbance 405 nm; D23A/D198A/D206A mutant that cannot self-cleave. activation, % at 8.5 µM. 290 tested, under 10 active. AID 493115, 2011;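 active means mean activation above a set limit carried over from the earlier primary screen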
Hits are given with their value; n = inactive; x = no result shown.

SMILES | T cell HTS | procasp7 counter | aDG glyco up | procasp3 activ | CaV13 FRET inh | GRK2 aptamer HTS | PC3 dual counter | Procasp7 act
O=C1Nc2ccccc2O/C1=C\c1ccccc1Br | n | 29.3 | n | 36.4 | n | n | n | n
CC1CCC(C(C)C)C(OC(=O)COC(=O)c2cc(O)ccc2N)C1 (stereo not drawn) | n | 49.7 | n | 40.8 | n | n | n | n
CCC(c1nnnn1-c1c(C)cccc1C)N1CCN(c2cccc(C(F)(F)F)n2)CC1 (stereo not drawn) | x | x | n | x | n | x | x | x
Fc1ccc(C2CC(c3ccco3)=NN2c2ccccc2)cc1 (stereo not drawn) | n | 36 | n | 32 | n | n | n | n
Cc1cc2nc3n(c2cc1C)CC1CC(C(=O)NCc2ccco2)N(C)C31 (stereo not drawn) | n | n | n | n | n | n | x | x
O=C(N/N=C/c1c[nH]c2ccccc12)c1cc(-c2ccc3ccccc3c2)n[nH]1 | n | 31 | n | n | n | n | n | n
O=C(CCC(=O)N(CC(=O)NC1CCCC1)Cc1ccccc1)Nc1nccs1 | n | 101 | n | n | n | n | n | n
Cc1cc(C)n(-c2nc3sc4c(c3c(=O)[nH]2)CCCC4)n1 | n | n | x | n | x | n | x | x
N#CCNC(=O)c1nn2c(C(F)(F)F)cc(-c3ccccc3)nc2c1Br | n | 26 | n | n | n | n | n | n
COC(=O)[C@]12CCCCC=C1N(Cc1ccco1)C(=O)[C@H](CC(=O)N1CCOCC1)C2 | x | x | n | x | n | x | x | x
COc1ccc(/C=C2\OC(=O)c3c(OC)cccc32)cc1OC | n | 89.3 | n | n | x | n | n | n
CCCCCCSc1cccc(-c2nc3cc(C)ccn3c2NC2CCCCC2)c1 | n | n | n | n | n | n | x | x
Cc1ccccc1Cn1ccc(NC(=O)c2cc3nc(-c4ccco4)cc(C(F)(F)F)n3n2)n1 | n | 48 | n | n | n | n | n | n
N#Cc1ccc(C(=O)NCC2CCN(C(=O)C(=O)c3cccs3)CC2)cc1 | x | x | x | x | n | x | x | x
COCC(=O)Nc1cccc(Br)c1 | n | 26 | n | n | n | n | n | n
CC(C)NC(=O)/C(C#N)=C/c1cccc(NC(=O)c2ccccc2Cl)c1 | n | n | n | n | n | n | x | x
Cc1ccc2nc(-c3ccc(NC(=O)C(C)Sc4nncs4)cc3)sc2c1 (stereo not drawn) | n | 30 | n | n | n | n | n | n
NS(=O)(=O)c1ccc(N2N=C(c3ccccc3)CC2c2ccccc2Br)cc1 (stereo not drawn) | x | 68 | n | 26 | n | n | n | n
CCc1nc2ccccc2n1CC(=O)OCC(=O)N(CC(C)C)c1c(N)n(Cc2ccccc2)c(=O)[nH]c1=O | n | n | n | n | n | n | x | x
CC(CC(=O)Nc1ccc2c(c1)c(=O)n(C)n2Cc1ccc(Cl)cc1)C(F)(F)F (stereo not drawn) | x | x | n | x | n | x | x | x
O=C(Nc1cccc(-c2ccc(N3CCOCC3)nn2)c1)c1ccc([N+](=O)[O-])cc1 | n | n | n | n | n | n | x | x
COc1ccc(C(=O)N/N=C/c2ccc(N(C)c3ccccc3)cc2)cc1 | n | 44 | n | 41 | n | n | n | n
CC(=O)c1ccc(Nc2c3c(c(C#N)c4nc5ccccc5n24)CCC3)cc1 | n | n | x | n | x | n | x | x
COc1cc(NC(=S)NC(=O)c2ccccc2F)ccc1NC(=O)c1ccco1 | n | n | n | n | n | n | x | x
CCc1cc2c3c(c(=O)oc2cc1O)CCCC3 | n | 26 | n | 28 | x | n | n | n
SMILES | T cell HTS | procasp7 counter | aDG glyco up | procasp3 activ | CaV13 FRET inh | GRK2 aptamer HTS | PC3 dual counter | Procasp7 act
O=C(CSCc1ccc(Cl)cc1)N/N=C/c1ccc(OCC(=O)Nc2ccccc2)cc1 | n | 28 | n | n | n | n | n | n
COc1ccc(-c2cc(C(F)F)n3ncc(C(=O)N4CCc5ccccc5C4)c3n2)cc1 | n | 26 | n | n | n | n | n | n
O=C(Nc1cccc(O)c1)c1cccc(S(=O)(=O)N2CCCC2)c1 | n | 26 | n | n | n | n | n | n
COc1ccc(-c2cc3nc(-c4ccccc4)cc(N4CCCC(O)C4)n3n2)cc1 (stereo not drawn) | n | 58 | n | 29 | n | n | n | n
O=[N+]([O-])c1cccnc1N1CCCCC1 | n | n | n | n | n | n | x | x
COc1ccccc1N(C(=O)c1snc(C(N)=O)c1N)C(C(=O)NC1CCCCC1)c1cccc(OC)c1OC (stereo not drawn) | n | 37 | n | n | n | n | n | n
Nc1[nH]c(C(=O)c2ccccc2)c(-c2ccc3ccccc3c2)c1C(=O)NC1CC1 | x | x | x | x | n | x | x | x
COc1ccc(C2CC(=O)C(c3cccc(Cl)c3)=CN2Cc2ccccc2)cc1 (stereo not drawn) | x | x | x | x | n | x | x | x
C[C@@H]1COc2cccc(NCCCN3CCOCC3)c2S(=O)(=O)N1 | x | x | x | x | n | x | x | x
CCN1CCN(CCCNC(=O)c2ccc(/C=C3/Oc4ccccc4N(Cc4cccc(C)c4)C3=O)cc2)CC1 | n | 28 | n | n | x | n | n | n
COc1ccc(C(C(=O)NCc2ccccc2)n2c(-c3ccccn3)nc3ccccc32)cc1 (stereo not drawn) | x | x | n | x | n | x | x | x
CNC(=O)c1c(NC(=O)c2ccc(S(=O)(=O)N3CCCC3)cc2)sc2c1CCN(C(C)C)C2 | n | n | x | n | x | n | x | x
CCOc1ccc(N2C(=O)CC(Cc3ccc(Br)cc3)C2=O)cc1 (stereo not drawn) | n | 80.9 | n | n | n | n | n | n

Source: PubChem (several laboratories)
